System: U2OS
Experiment: Multiplex assay against U2OS
Format: toxicity, cell-based
Details: human
Outline: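 Per cents of healthy-nucleus cells form the tubulin, mitochondrial-mass and membrane-permeability phenotype values. Live cells were stained at seeding with Hoechst33342, BioTracker Green Microtubule Cytoskeleton Dye, MitoTracker Red and Annexin V Alexa Fluor 680. After compound addition they were imaged on a CQ1 microscope at 37°C and 5% CO2, and CellPathfinder machine-learning gating split them into Hoechst high-intensity objects or normal cells, normal cells into healthy, pyknosed or fragmented nuclei, and pyknosed cells into mitotic or apoptotic.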

[1] = 12 h, 1 µM, compound concentration 1 uM, replicate 1
[2] = 12 h, 1 µM, compound concentration 1 uM, replicate 2
[3] = 12 h, 10 µM, compound concentration 10 uM, replicate 1
[4] = 12 h, 10 µM, compound concentration 10 uM, replicate 2
[5] = 24 h, 1 µM, compound concentration 1 uM, replicate 1
[6] = 24 h, 1 µM, compound concentration 1 uM, replicate 2
[7] = 24 h, 10 µM, compound concentration 10 uM, replicate 1
[8] = 24 h, 10 µM, compound concentration 10 uM, replicate 2
[9] = 48 h, 1 µM, compound concentration 1 uM, replicate 1
[10] = 48 h, 1 µM, compound concentration 1 uM, replicate 2
[11] = 48 h, 10 µM, compound concentration 10 uM, replicate 1
[12] = 48 h, 10 µM, compound concentration 10 uM, replicate 2

CC[C@@H](C)Nc1nc(C)nc2c(-c3ccc(OC)nc3C)c(C)nn12 [PEXACERFONT]
Population Apoptotic (%) [1]: 73%
Population Fragmented Nuclei (%) [1]: 24%
Population Healthy Nuclei (%) [1]: 66%
Population Hoechst High Intensity Objects (%) [1]: 3%
Population Membrane Permeable-Phenotype (%) [1]: 2%
Population Mitochondria Different-Phenotype (%) [1]: 3%
Population Mitotic Cells (%) [1]: 26%
Population Normal (%) [1]: 96%
Population Pyknosed Nuclei (%) [1]: 9%
Population Tubulin-Different-Phenotype (%) [1]: 2%
Total Cell Count [1]: 258
Population Apoptotic (%) [2]: 87%
Population Fragmented Nuclei (%) [2]: 17%
Population Healthy Nuclei (%) [2]: 76%
Population Hoechst High Intensity Objects (%) [2]: 0%
Population Membrane Permeable-Phenotype (%) [2]: 1%
Population Mitochondria Different-Phenotype (%) [2]: 0%
Population Mitotic Cells (%) [2]: 12%
Population Normal (%) [2]: 99%
Population Pyknosed Nuclei (%) [2]: 5%
Population Tubulin-Different-Phenotype (%) [2]: 0%
Total Cell Count [2]: 136
Population Apoptotic (%) [3]: 90%
Population Fragmented Nuclei (%) [3]: 26%
Population Healthy Nuclei (%) [3]: 64%
Population Hoechst High Intensity Objects (%) [3]: 1%
Population Membrane Permeable-Phenotype (%) [3]: 2%
Population Mitochondria Different-Phenotype (%) [3]: 1%
Population Mitotic Cells (%) [3]: 9%
Population Normal (%) [3]: 98%
Population Pyknosed Nuclei (%) [3]: 8%
Population Tubulin-Different-Phenotype (%) [3]: 1%
Total Cell Count [3]: 265
Population Fragmented Nuclei (%) [4]: 21%
Population Healthy Nuclei (%) [4]: 70%
Population Membrane Permeable-Phenotype (%) [4]: 12%
Population Mitochondria Different-Phenotype (%) [4]: 7%
Population Mitotic Cells (%) [4]: 10%
Population Pyknosed Nuclei (%) [4]: 7%
Population Tubulin-Different-Phenotype (%) [4]: 4%
Total Cell Count [4]: 128
Population Apoptotic (%) [5]: 80%
Population Fragmented Nuclei (%) [5]: 21%
Population Healthy Nuclei (%) [5]: 69%
Population Hoechst High Intensity Objects (%) [5]: 2%
Population Membrane Permeable-Phenotype (%) [5]: 5%
Population Mitochondria Different-Phenotype (%) [5]: 2%
Population Mitotic Cells (%) [5]: 20%
Population Normal (%) [5]: 97%
Population Pyknosed Nuclei (%) [5]: 8%
Population Tubulin-Different-Phenotype (%) [5]: 2%
Total Cell Count [5]: 346
Population Apoptotic (%) [6]: 85%
Population Fragmented Nuclei (%) [6]: 16%
Population Healthy Nuclei (%) [6]: 75%
Population Membrane Permeable-Phenotype (%) [6]: 3%
Population Mitochondria Different-Phenotype (%) [6]: 6%
Population Mitotic Cells (%) [6]: 14%
Total Cell Count [6]: 172
Population Apoptotic (%) [7]: 80%
Population Fragmented Nuclei (%) [7]: 21%
Population Healthy Nuclei (%) [7]: 71%
Population Hoechst High Intensity Objects (%) [7]: 2%
Population Membrane Permeable-Phenotype (%) [7]: 5%
Population Mitochondria Different-Phenotype (%) [7]: 3%
Population Mitotic Cells (%) [7]: 19%
Population Normal (%) [7]: 97%
Population Pyknosed Nuclei (%) [7]: 7%
Population Tubulin-Different-Phenotype (%) [7]: 4%
Total Cell Count [7]: 307
Population Apoptotic (%) [8]: 92%
Population Fragmented Nuclei (%) [8]: 14%
Population Healthy Nuclei (%) [8]: 77%
Population Hoechst High Intensity Objects (%) [8]: 0%
Population Membrane Permeable-Phenotype (%) [8]: 7%
Population Mitotic Cells (%) [8]: 7%
Population Normal (%) [8]: 99%
Population Pyknosed Nuclei (%) [8]: 8%
Population Tubulin-Different-Phenotype (%) [8]: 3%
Total Cell Count [8]: 159
Population Apoptotic (%) [9]: 88%
Population Fragmented Nuclei (%) [9]: 16%
Population Healthy Nuclei (%) [9]: 75%
Population Hoechst High Intensity Objects (%) [9]: 1%
Population Membrane Permeable-Phenotype (%) [9]: 3%
Population Mitochondria Different-Phenotype (%) [9]: 1%
Population Mitotic Cells (%) [9]: 11%
Population Normal (%) [9]: 98%
Population Pyknosed Nuclei (%) [9]: 7%
Population Tubulin-Different-Phenotype (%) [9]: 1%
Total Cell Count [9]: 476
Population Apoptotic (%) [10]: 91%
Population Healthy Nuclei (%) [10]: 73%
Population Hoechst High Intensity Objects (%) [10]: 2%
Population Membrane Permeable-Phenotype (%) [10]: 5%
Population Mitochondria Different-Phenotype (%) [10]: 4%
Population Mitotic Cells (%) [10]: 8%
Population Normal (%) [10]: 97%
Population Pyknosed Nuclei (%) [10]: 9%
Population Tubulin-Different-Phenotype (%) [10]: 4%
Total Cell Count [10]: 261
Population Apoptotic (%) [11]: 94%
Population Fragmented Nuclei (%) [11]: 17%
Population Healthy Nuclei (%) [11]: 74%
Population Hoechst High Intensity Objects (%) [11]: 1%
Population Membrane Permeable-Phenotype (%) [11]: 4%
Population Mitochondria Different-Phenotype (%) [11]: 1%
Population Mitotic Cells (%) [11]: 5%
Population Normal (%) [11]: 98%
Population Pyknosed Nuclei (%) [11]: 8%
Population Tubulin-Different-Phenotype (%) [11]: 1%
Total Cell Count [11]: 478
Population Apoptotic (%) [12]: 100%
Population Fragmented Nuclei (%) [12]: 13%
Population Healthy Nuclei (%) [12]: 77%
Population Membrane Permeable-Phenotype (%) [12]: 6%
Population Mitochondria Different-Phenotype (%) [12]: 3%
Population Mitotic Cells (%) [12]: 0%
Population Tubulin-Different-Phenotype (%) [12]: 2%
Total Cell Count [12]: 242

Reference: ChEMBL document CHEMBL5058577, “EUbOPEN Chemogenomics Library 2 (Multiplex)” (2022)
